For one compound, IC50 results are on record in BindingDB's records for doi:10.1021/jm020545z (Amorepacific R&D Center, 2004).

The experiment deals with T1, Prostaglandin G/H synthase 1 (Mus musculus, UniProt P22437).
T1 sequence (P22437 whole entry): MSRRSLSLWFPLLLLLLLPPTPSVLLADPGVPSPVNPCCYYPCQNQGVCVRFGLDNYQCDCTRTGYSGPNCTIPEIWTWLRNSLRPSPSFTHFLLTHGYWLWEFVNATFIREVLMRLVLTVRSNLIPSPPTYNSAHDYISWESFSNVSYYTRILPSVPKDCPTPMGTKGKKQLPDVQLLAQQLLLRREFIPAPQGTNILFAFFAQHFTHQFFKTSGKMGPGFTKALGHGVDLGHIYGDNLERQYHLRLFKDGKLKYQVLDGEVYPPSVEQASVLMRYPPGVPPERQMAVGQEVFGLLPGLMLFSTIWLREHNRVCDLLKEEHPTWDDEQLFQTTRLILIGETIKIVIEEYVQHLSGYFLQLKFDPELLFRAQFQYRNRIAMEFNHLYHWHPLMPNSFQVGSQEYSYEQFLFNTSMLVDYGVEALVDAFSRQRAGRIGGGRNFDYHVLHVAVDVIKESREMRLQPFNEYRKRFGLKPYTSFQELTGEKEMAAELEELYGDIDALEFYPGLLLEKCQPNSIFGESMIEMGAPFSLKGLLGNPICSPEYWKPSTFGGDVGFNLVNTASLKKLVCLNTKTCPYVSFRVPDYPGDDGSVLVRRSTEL
Briefly: In vitro inhibitory activity against prostaglandin G/H synthase 1 using mouse peritoneal macrophage method. In short, it runs like this: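 Freshly harvested mouse peritoneal macrophages were the enzyme source. Cells were preincubated 10 min at 37 °C with inhibitor in DMSO, then stimulated with calcium ionophore A23187 for 10 min. The reaction was stopped with indomethacin in 0.1% BSA buffer and centrifuged, and supernatant TXB₂ was measured by ELISA.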

As usually defined, the IC50 is the concentration that gives 50% inhibition. A low value points to greater potency in that assay. The compound `CC1(C)OC(c2ccc(S(N)(=O)=O)cc2)=C(c2ccco2)C1=O` registered an IC50 greater than 29.9 µM.
